MsrA inhibitor = inhibitors of bovine MsrA | AID 651718 | 360,000 compounds, 0.75% hits | inhibition, % at 15.5 µM | purified bovine MsrA, absorbance read-out
MsrA act = activators of bovine methionine sulfoxide reductase A | 360,000 compounds, 0.3% hits | activation, % at 10.6 µM | purified bovine MsrA, absorbance read-out; in the data active = activation above about 7.5%
ARFGAP1 inhibitor = inhibits rat ARF GTPase activating protein 1 | Arfgap1-stimulated ARF1 GTP hydrolysis, GDP FP detection | inhibition, % at 16.5 µM | 360,000 compounds, 0.26% hits | AID 651572;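 active = inhibition above a per-plate limit, mean inhibition of low control wells plus 3 SD, cut at about 25% in these data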
Target sequence (Q62848 1-136 limits assumed): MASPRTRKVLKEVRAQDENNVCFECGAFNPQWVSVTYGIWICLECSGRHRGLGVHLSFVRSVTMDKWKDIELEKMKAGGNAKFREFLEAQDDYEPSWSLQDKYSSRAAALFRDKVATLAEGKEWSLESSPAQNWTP
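Material: truncated rat Arfgap1 GAP domain; Incubation: compound-enzyme preincubation 20 min, reaction 120 min, detection 60 min, 25 °C; Read-out: percent inhibition of Arfgap1-stimulated GTP hydrolysis; Technique: FP, GDP Alexa 633 tracer displaced from anti-GDP antibody, 620/688 nm; Controls: No-Arfgap1 wells (100%) versus DMSO full-reaction wells (0%); Replication: single well per compound.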
ASAP1 inh = inhibitors of human ASAP1 ArfGAP activity; Q9ULH1; ASAP1-stimulated ARF1 GTP hydrolysis, GDP FP detection; inhibition, % at 16.5 µM; 360,000 compounds, 0.19% hits; AID 624377; in the data active = inhibition above about 25%
MsrA conf = bovine MsrA inhibition, confirmed. shares compounds with MsrA inhibitor. 2,300 compounds, 41% hits. inhibition, % at 15.5 µM. AID 651822. purified bovine MsrA, absorbance read-out;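 note: coupled to thioredoxin reductase with NADPH and selenocystamine and DMSO as substrate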
Numbers stand for hits. Hits are enriched below; roughly 1.4% of the tested compounds scored in any of these assays. Cut-off read from the data, not from the text of the source, unless noted: active = inhibition above about 4.5%; inactive = the rest.

For COc1ccc2cc3cc(C(=O)NCCCN4CCOCC4)oc3nc2c1 the results were MsrA inhibitor 6.6, MsrA act inactive, ARFGAP1 inhibitor inactive, ASAP1 inh inactive and MsrA conf inactive.
Screening O=C(N/N=C\c1ccc(O)c([N+](=O)[O-])c1)c1ccccc1-n1cccc1 returned MsrA inhibitor 6.6, MsrA act inactive, ARFGAP1 inhibitor inactive, ASAP1 inh inactive and MsrA conf inactive.
For COc1cc(/C=N/NC(=O)C(N)=O)cc(OC)c1O the results were MsrA inhibitor 4.8, MsrA act inactive, ARFGAP1 inhibitor inactive, ASAP1 inh inactive and MsrA conf inactive.
`CN1CCN(CCCNC(=S)Nc2ccc(F)c(Cl)c2)CC1` gave MsrA inhibitor inactive, MsrA act inactive, ARFGAP1 inhibitor inactive and ASAP1 inh inactive.
CCC(C)NC(=O)CSc1nc(-c2cccs2)cc(C(F)(F)F)n1 (configuration not stated) was read as MsrA inhibitor 6.2, MsrA act inactive, ARFGAP1 inhibitor inactive, ASAP1 inh inactive and MsrA conf inactive.
For Cc1ccc(S(=O)(=O)N2CCN(C(=O)COC(=O)COc3ccc(Cl)cc3)CC2)c(C)c1 the results were MsrA inhibitor inactive, MsrA act inactive, ARFGAP1 inhibitor inactive and ASAP1 inh inactive.
For O=C(NCc1ccccc1)c1ccc(NC(=O)C2CCC2)cc1 the results were MsrA inhibitor inactive, MsrA act inactive, ARFGAP1 inhibitor inactive and ASAP1 inh inactive.
Screening CC(C)C(=O)N1CCN(c2ccc([N+](=O)[O-])c(NC(C)c3ccccc3)c2)CC1 (configuration not stated) returned MsrA inhibitor 12, MsrA act inactive, ARFGAP1 inhibitor inactive, ASAP1 inh inactive and MsrA conf 7.2.
Screening CS(=O)(=O)c1ccc2nc(NC(=O)c3ccco3)sc2c1 returned MsrA inhibitor 5.7, MsrA act inactive, ARFGAP1 inhibitor inactive, ASAP1 inh inactive and MsrA conf 4.7.
CN(C)c1ccc(N=C/C=C2\N(C)c3ccccc3C2(C)C)cc1 was read as MsrA inhibitor 5.0, MsrA act inactive, ARFGAP1 inhibitor inactive, ASAP1 inh inactive and MsrA conf inactive.
Cc1cc(C)n2c(Br)c(CN3CCCC(C)C3)nc2n1 (configuration not stated) was read as MsrA inhibitor inactive, MsrA act inactive, ARFGAP1 inhibitor inactive and ASAP1 inh inactive.
For CN(C)c1ccc(/C=N/NC(=O)c2ccc3c(c2)OCO3)cc1 the results were MsrA inhibitor 6.9, MsrA act inactive, ARFGAP1 inhibitor inactive, ASAP1 inh inactive and MsrA conf 5.5.
COC(=O)c1sccc1NC(=O)c1ccc(C)o1 was read as MsrA inhibitor inactive, MsrA act inactive, ARFGAP1 inhibitor inactive and ASAP1 inh inactive.
CC1CCN(C(=O)c2ccc3c(c2)C(=O)c2ccccc2-3)CC1 was read as MsrA inhibitor inactive, MsrA act inactive, ARFGAP1 inhibitor inactive and ASAP1 inh inactive.
`COc1ccc2cc(C(=O)NCc3ccccc3)c(=O)oc2c1` gave MsrA inhibitor inactive, MsrA act inactive, ARFGAP1 inhibitor inactive and ASAP1 inh inactive.
For COc1ccc(C2CC(=O)C3=C(C2)Nc2ccccc2N(C(=O)CCC(=O)O)C3c2ccc(F)cc2)cc1 (configuration not stated) the results were MsrA inhibitor 5.0, MsrA act inactive, ARFGAP1 inhibitor inactive, ASAP1 inh inactive and MsrA conf inactive.
Screening COc1cccc(CN2CCNC(=O)C2CC(=O)NCC(C)(C)N2CCOCC2)c1OC (configuration not stated) returned MsrA inhibitor inactive, MsrA act inactive, ARFGAP1 inhibitor inactive and ASAP1 inh inactive.
Screening NS(=O)(=O)c1ccc(N/N=C/c2ccc(C(=O)O)cc2)c([N+](=O)[O-])c1 returned MsrA inhibitor 5.1, MsrA act inactive, ARFGAP1 inhibitor inactive, ASAP1 inh inactive and MsrA conf 4.9.
Screening Cc1ccc(C2=N/C(=C/N3CCOCC3)C(=O)O2)cc1 returned MsrA inhibitor 6.5, MsrA act inactive, ARFGAP1 inhibitor inactive, ASAP1 inh inactive and MsrA conf 7.6.
NC(=O)CN1C(=O)C(O)(CC(=O)/C=C\C=C\c2ccccc2)c2ccccc21 (configuration not stated) was read as MsrA inhibitor 5.4, MsrA act inactive, ARFGAP1 inhibitor inactive, ASAP1 inh inactive and MsrA conf 5.0.
For Cc1nc2ccc(-c3nc4ccc(N)cc4[nH]3)cc2[nH]1 the results were MsrA inhibitor inactive, MsrA act inactive, ARFGAP1 inhibitor inactive and ASAP1 inh inactive.
Screening COc1ccc(-c2nn(CCC(=O)O)cc2/C=C2\SC(N)=NC2=O)cc1OC returned MsrA inhibitor 5.6, MsrA act inactive, ARFGAP1 inhibitor inactive, ASAP1 inh inactive and MsrA conf inactive.
For c1ccc(COc2ncnc3c2ncn3CCCNCc2ccc3c(c2)OCO3)cc1 the results were MsrA inhibitor inactive, MsrA act inactive, ARFGAP1 inhibitor inactive and ASAP1 inh inactive.
